Among the data in ChEMBL document CHEMBL2163193, “Meroterpenoid and diphenyl ether derivatives from Penicillium sp. MA-37, a fungus isolated from marine mangrove rhizospheric soil” (J Nat Prod, 2012) are MIC and LC50 values, retold here.

The structures appear in SMILES notation. In brackets after ≈: the same amount, converted by molar mass.

For the first series, the system named is Escherichia coli. The series is described as follows: Antimicrobial activity against Escherichia coli by broth microdilution method. It counts as functional.
Conditions: not given
The method, boiled down:
(§1)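 Broth microdilution run per a cited literature method, with chloromycetin as the positive control. The read-out is the MIC in μg/mL.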
`CC(=O)OCc1cc(C)cc(O)c1Oc1ccc(CC=C(C)C)c(O)c1C(=O)O` gave an MIC of 16 mg/L (≈ 40 µM).

Regarding `COc1c(C(CC(C)C)OC)ccc(Oc2c(O)cc(C)cc2CO)c1C(=O)O` (stereo unspecified), the MIC stood at 32 mg/L (≈ 79.1 µM).

Consider `O=C(N[C@H](CO)[C@H](O)c1ccc([N+](=O)[O-])cc1)C(Cl)Cl` [CHLORAMPHENICOL], for which it took 4 mg/L (≈ 12.4 µM) to inhibit growth (MIC).

For a further series, the system named is Micrococcus luteus. Put plainly: Antimicrobial activity against Micrococcus luteus by broth microdilution method. It counts as functional.
Conditions: not given
The essentials:
as §1
The compound `CC(=O)OCc1cc(C)cc(O)c1Oc1ccc(CC=C(C)C)c(O)c1C(=O)O` yielded an MIC of 64 mg/L (≈ 160 µM).

Take `COc1c(C(CC(C)C)OC)ccc(Oc2c(O)cc(C)cc2CO)c1C(=O)O` (stereo unspecified): the MIC was found to be 256 mg/L (≈ 633 µM).

The compound `O=C(N[C@H](CO)[C@H](O)c1ccc([N+](=O)[O-])cc1)C(Cl)Cl` [CHLORAMPHENICOL] yielded an MIC of 4 mg/L (≈ 12.4 µM).

Test system in another series: not listed separately
Put plainly: Toxicity against brine shrimp. It is filed as organism-based. The note with it: artemia, in vivo; read-out: LD50 (the source's name). The method, boiled down: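 Brine shrimp lethality follows a literature procedure, with DMSO as the negative control and colchicine as the positive control. Lethality is expressed as LD50 in μM.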
In the case of `C=C(C)/C=C/c1ccc2c(c1OC)C(=O)OCc1cc(C)cc(O)c1O2`, the LC50 is 136 µM.

With `COc1c(/C=C/C(C)(C)OC)ccc2c1C(=O)OCc1cc(C)cc(O)c1O2`, the LC50 worked out at 72.6 µM.

Take `COC(=O)[C@]12C(=O)[C@H](C)O[C@@H]3OC(=O)[C@](C)(C[C@H]4[C@]5(CO5)C5=CC(=O)OC(C)(C)C5=CC[C@@]41C)[C@@H]32` [BERKELEYACETAL B]: the LC50 was found to be 160 µM.

With `COc1cc2c(c(OC)c1OC)-c1ccc(OC)c(=O)cc1[C@@H](NC(C)=O)CC2` [COLCHICINE], the LC50 amounted to 71.1 µM.

In the case of `COc1c([C@@H](O)CC(C)C)ccc2c1C(=O)OCc1cc(C)cc(O)c1O2` [PENICILLIDE], the LC50 is 158 µM.
